In the library only some 2.6% were active in any assay of this set; here they are far more common.
miR-122 sensor = miR-122 Renilla sensor signal increase in Huh7, primary screen, miR-122 inhibitor project, cell-based, single point, plate reader. Huh7 miR-122 Renilla luciferase sensor, 48 h; neutral wells = 0, positive control = 100. activation (reporter increase), % at 12.5 µM. 340,000 compounds, 0.3% hits. AID 602342, 2012;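 active = mean replicate activation score at least 90 and every replicate individually at or above 90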;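 also: higher luciferase means less miR-122 activity so hits act as miR-122 inhibitors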
S100A4 MyoIIA = inhibitors of S100A4-myosin IIA peptide binding, primary screen, biochemical, fluorescence polarization, TAMRA-MyoIIA peptide; inhibition, % at 10.7 µM; AID 652163, 2013; Protein S100-A4 (Homo sapiens), P26447; 360,000 compounds, 0.14% hits;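 active = mean inhibition of at least 70% across replicates, with every replicate also reaching that level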
Target sequence (P26447 whole entry, looked up): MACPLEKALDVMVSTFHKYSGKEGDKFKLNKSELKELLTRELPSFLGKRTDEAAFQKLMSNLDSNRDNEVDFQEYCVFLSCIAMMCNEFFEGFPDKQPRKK
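Compound dosing: one dose per compound; test system: human S100A4 monomer with TAMRA-labelled myosin IIA peptide; probe or stimulus: TAMRA-labelled myosin IIA heavy-chain peptide probe, 5 nM; medium: HEPES buffer with Ca2+, pH 7.2; schedule: 5 min incubation before reading; benchmarks: neutral control DMSO, positive control TFP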
Env fusion inh = inhibitors of HIV-1 Env-driven cell-cell fusion, primary screen, HeLa-JRFL effector, CEM21 target cells, luciferase | 360,000 compounds, 1.1% hits | inhibition, % at 12.3 µM;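 active = mean replicate inhibition score of at least 50 and every replicate individually at or above 50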;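 also: 0% = plate neutral controls and 100% = maraviroc near 300 nM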
Vif imaging = HIV Vif self-association inhibitors, primary screen, imaging, HEK293T, single point | HEK293T cells, Vif self-association by quenched fluorescence, 24 h | 340,000 compounds, 0.35% hits | inhibition, % at 7.49 µM; in the data active = inhibition above about 50%, passing the limit was not always enough
rRNA inh HTS = reduced GFP signal of wild-type E. coli, primary screen, bacterial rRNA inhibitor project, GFP/RFP fluorescence, OD600, single point; E. coli WT GFP vs humanized-ribosome RFP mutants, 24 h; stronger effect = lower value; DMSO median 0, no signal -100; GFP signal change (wild-type ribosome), % (concentration not given with the values); 350,000 compounds, 1.6% hits; AID 720706, 2013;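 active = significant combined selectivity score with lowered wild-type GFP, culture density cut under 30%, mutant RFP and density less affected; inactive = any of these conditions unmet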
FN deposit inh = inhibitors of fibronectin matrix deposition, primary screen, AH1F cells, Alexa488-fibronectin fluorescence, plate reader; AH1F fibroblasts, overnight; inhibition, % at 12.6 µM; 350,000 compounds, 0.086% hits; AID 743247, 2014;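 active = mean inhibition across replicates of 30% or more, regardless of how many single replicates reach that level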;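 also: positive control wells lacked labelled fibronectin entirely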
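Material: AH1F fibroblasts assembling fluorescent fibronectin matrix; amount: 10000 AH1F cells/well; medium: DMEM, 2% serum; reagent: Alexa488-fibronectin, 24 nM final in well; dosing: single compound dose, delivered by pin transfer; incubation: 1 h adhesion, overnight exposure; detection: fluorescence after three HBSS washes, excitation 485 nm, emission 525 nm; measure: fibronectin deposition inhibition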
* hit, by the source's call; · = no result given; [ ] = remark or other dose.

SMILES	miR-122 sensor	S100A4 MyoIIA	Env fusion inh	Vif imaging	rRNA inh HTS	FN deposit inh
C=C1N2CCC(CC2)C1(O)c1ccc(C)c(C)c1 (centres undefined)	1	·	-56	51*	·	0
CCCC/C(=N/O)c1c(C)[nH]c2ccccc12	·	-2	-3	0	-11	-8
O=C(Cc1ccccc1)N1C[C@H]2[C@@H](c3ccccc31)[C@@H](CO)N2Cc1ccccc1	0[16.7 µM]	·	·	·	-20	·
COC(=O)c1ccc(N2CCN(C)CC2)c([N+](=O)[O-])c1	·	0	21	10	11	·
O=C(CNC(=O)OCc1ccccc1)Nc1ccc(Br)cc1C(=O)c1ccccc1	40	·	59*	-1	·	-10
CCOc1ccc2nc(N=Nc3c(O)[nH]c(=S)[nH]c3=O)sc2c1	·	-8	-14	-6	-34*	1
C[C@]12CCC3C(CC[C@H]4[C@@H](O)[C@H](O)CC[C@]34C)C1CCC2=O (some centres undefined)	-1	-1	-26	3	-22*	6
CCCC(=O)NC(Oc1ccc(Cl)cc1Cl)C(Cl)(Cl)Cl (centres undefined)	·	4	·	5	10	·
O=C(COC(=O)c1ccc(O)cc1)Nc1ccc(Cl)cc1C(=O)c1ccccc1	·	-7	6	5	-43*	·
CC1CCCN(c2ccc(C(=O)N3CCC4(CC3)OCCO4)cc2[N+](=O)[O-])C1 (centres undefined)	21	5	-4	0	-30*	-4
CCCCn1nnnc1C(CCSC)N1CCC(n2c(=O)[nH]c3ccccc32)CC1 (centres undefined)	8	-2	1	-2	-3	2
CC(=O)OC1C(=O)OCC23CCC4(C)OC4C2OC2CC(OC(=O)C=CC=CC(=O)OCCC1C)C3(C)C21CO1 (centres undefined)	·	-20	77*	-25	-1	14
CC(=O)OC1CC(OC2C(O)CC(OC3C(O)CC(OC4CCC5(C)C(CCC6C5CCC5(C)C(C7=CC(=O)OC7)CCC65O)C4)OC3C)OC2C)OC(C)C1OC1OC(CO)C(O)C(O)C1O (centres undefined)	2	0	69*	2	·	5
O=C(Cc1cccnc1)N1CCCCN2[C@@H](CO)[C@@H](c3ccc(/C=C/c4ccccc4)cc3)[C@@H]2C1	-1[16.7 µM]	4	·	·	-12	·
COc1ccc(C#Cc2ccc([C@H]3[C@H]4CN(C(=O)Cc5cccnc5)CCCCN4[C@H]3CO)cc2)cc1	-16[16.7 µM]	29	·	·	-41	·
Fc1ccc(CN2CC3NC(C2)C3c2ccc(Br)cc2)cc1 (centres undefined)	·	·	·	·	-4	-11
COC(=O)[C@H]1[C@H](CO)[C@H]2Cn3c(ccc(-c4ccncc4)c3=O)[C@@H]1N2S(=O)(=O)c1ccccc1F	-7[16.7 µM]	-51	·	·	1	·
NC(N)=N/N=C/c1cn(-c2ccccc2)nc1-c1cccs1	·	-5	-65	-3	-62	35*
CC(=O)c1c(C)n(C2CCCCC2)c2ccc(O)cc12	·	14	62*	-9	19	5
COc1ccc(C#Cc2ccc([C@H]3[C@@H](CO)N4CCCCN(C(=O)Cc5ccncc5)C[C@H]34)cc2)cc1	10[16.7 µM]	-13	·	·	-5	·
C[C@]12CCC(=O)C=C1CC[C@@H]1C2CC[C@]2(C)C(=O)CCC12 (some centres undefined)	4	-4	-4	-8	-38*	9
Cc1cccc(Cn2cc(C=O)c3ccccc32)c1	-10	-8	-52	13	-13	-1
CC(=O)N1[C@@H]2c3ccc(-c4cccc(C(=O)N(C)C)c4)c(=O)n3C[C@H]1[C@H](CO)[C@H]2C(=O)O	·	3	·	·	0	·
O=C(O)[C@H]1[C@H](CO)[C@H]2Cn3c(ccc(-c4cncnc4)c3=O)[C@@H]1N2C(=O)NC1CCCC1	-3[16.7 µM]	4	·	·	2	·
O=C(Nc1cccc(OC(=O)N2CCOCC2)c1)N1CCOCC1	-7	·	72*	·	·	·
SMILES	miR-122 sensor	S100A4 MyoIIA	Env fusion inh	Vif imaging	rRNA inh HTS	FN deposit inh
O=C1NC(=O)C(=Cc2cc([N+](=O)[O-])ccc2N2CCCCC2)C(=O)N1	-9	-2	4	59*	-40	1
COC1=C(C)C(=O)C2=C(C1=O)C(CO)N1C(C#N)C3CC4C(C1C2N1CCOC41)N3C (centres undefined)	-3	7	67*	0	·	-12
CC(O)C1C=CC=CC(=O)OC2CC3OC4C5OC5(C)CCC4(COC(=O)C4OC4(C)C(O)CO1)C2(C)C31CO1 (centres undefined)	·	-8	53	-21	5	15
CCCC(=O)NC(Oc1ccccc1Cl)C(Cl)(Cl)Cl (centres undefined)	·	-4	·	1	-20*	·
O=C(O)C1C2c3ccccc3C(c3ccccc32)C1C(=O)Nc1ccccc1 (centres undefined)	2	-1	1	9	-7	20
CC=Cc1ccc2n(c1=O)C[C@@H]1[C@@H](CO)[C@H](C(=O)OC)[C@H]2N1CC1CCOCC1 (mixture of isomers)	·	-1	-7[16.7 µM]	·	5	·
Cc1nc(-c2cccc(CN(C)C(=O)Oc3ccc([N+](=O)[O-])cc3)c2)no1	·	-2	24	·	-19*	-2
O=C(O)c1cccc(N=Nc2c(O)[nH]c(=O)[nH]c2=O)c1	-2	-5	-1	-14	10	1
COC(=O)[C@@H]1[C@@H](CO)[C@@H]2Cn3c(ccc(-c4cccc(OC)c4)c3=O)[C@H]1N2C(=O)c1ccccc1F	9[16.7 µM]	0	·	·	-4	·
COC(=O)C12OCC34C(CC5C(C)=C(O)C(=O)CC5(C)C3C(O)C1O)OC(=O)C(OC(=O)/C=C(\C)C(C)C)C24 (centres undefined)	-7	-2	84*	-28	3	13
CC=Cc1ccc2n(c1=O)C[C@H]1[C@H](CO)[C@@H](C(=O)OC)[C@@H]2N1CC1CCCC1 (mixture of isomers)	·	-9	·	·	-5	·
Cc1ccc(OCC(=O)Nc2ccc(Cl)cc2C(=O)c2ccccc2)cc1	-3	·	29	-1	·	1
O=C(NN=Cc1ccc(N(CCCl)CCCl)cc1Cl)c1cccnc1	·	-10	56*	-7	3	2
Cc1ccc2[nH]c(C)c(CCNCc3ccco3)c2c1	-2	3	-1	-21	9	1
COC(=O)[C@@H]1[C@@H](CO)[C@@H]2Cn3c(ccc(C4=CCCCC4)c3=O)[C@H]1N2C(=O)Cc1ccccn1	-2[16.7 µM]	3	·	·	-3	·
O=Cc1cn(CCCOc2ccccc2)c2ccccc12	·	0	-6	-3	-49*	-2
CCCc1nc2ccccc2c(=O)n1-c1ccccc1OC	·	·	·	3	·	·
O=[N+]([O-])c1ccccc1-c1cc(-c2ccccc2)cc(-c2ccccc2)[n+]1Cc1ccccc1Cl	·	2	61*	·	-53	-11
